# Counter-ions that a name gives are not always drawn. Activity calls are given as the source filed them. The rule behind the calls is not given here.
# Key:
# Assay type in all cases: functional
# Staphylococcus aureus [1] = experiment: Antimicrobial activity against Staphylococcus aureus ATCC 25923 at 0.0172 uM after 17 hrs by disk diffusion assay; conditions: for zone of inhibition at 0.0172 µM: ATCC 25923, 17 h, read-out: IZ
# In short: (§1)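 Disk diffusion per CLSI M2-A8. S. aureus grown on trypticase soy agar; five fresh colonies into trypticase soy broth, ~5 h standing at 35 °C, adjusted to A625 0.1 (0.5 McFarland), swabbed onto Mueller–Hinton agar. Compounds in 25% methanol/water, 15 µl loaded on 6 mm paper disks; plates ~17 h at 35 °C; inhibition zones recorded, duplicate plates per strain.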
# Staphylococcus aureus [2] = experiment: Antimicrobial activity against Staphylococcus aureus ATCC 6538 at 0.0172 uM after 17 hrs by disk diffusion assay; conditions: for zone of inhibition at 0.0172 µM: ATCC 6538, 17 h, read-out: IZ; in short: as §1
# Staphylococcus aureus [3] = experiment: Antimicrobial activity against Staphylococcus aureus ATCC 6538 at 0.019 uM after 17 hrs by disk diffusion assay; conditions: ATCC 6538, 17 h, read-out: IZ
# In short: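 Disk diffusion on Mueller–Hinton agar (broth 2.1% w/v, agar 1.7%), following CLSI M2-A8. Inoculum from five fresh trypticase soy agar colonies grown about 5 h standing at 35 °C in trypticase soy broth, then adjusted to A625 0.1 (0.5 McFarland) and swabbed onto plates. Compounds in 25% methanol/water, 15 µl loaded on 6 mm paper disks. Plates incubated about 17 h at 35 °C, inhibition zones recorded, duplicate plates.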
# Staphylococcus aureus [4] = experiment: Antimicrobial activity against Staphylococcus aureus ATCC 25923 at 0.019 uM after 17 hrs by disk diffusion assay; conditions: ATCC 25923, 17 h, read-out: IZ; in short: as §1
# Staphylococcus aureus [5] = experiment: Antimicrobial activity against Staphylococcus aureus ATCC 25923 at 0.0602 uM after 17 hrs by disk diffusion assay; conditions: ATCC 25923, 17 h, read-out: IZ; in short: as §1
# Staphylococcus aureus [6] = experiment: Antimicrobial activity against Staphylococcus aureus ATCC 6538 at 0.0602 uM after 17 hrs by disk diffusion assay; conditions: ATCC 6538, 17 h, read-out: IZ; in short: as §1
# Staphylococcus aureus [7] = experiment: Antimicrobial activity against Staphylococcus aureus ATCC 6538 at 0.00686 uM after 17 hrs by disk diffusion assay; conditions: ATCC 6538, 17 h, read-out: IZ; in short: as §1
# Staphylococcus aureus [8] = experiment: Antimicrobial activity against Staphylococcus aureus ATCC 25923 at 0.00686 uM after 17 hrs by disk diffusion assay; conditions: ATCC 25923, 17 h, read-out: IZ; in short: as §1
# Staphylococcus aureus [9] = experiment: Antimicrobial activity against Staphylococcus aureus ATCC 6538 at 0.0344 uM after 17 hrs by disk diffusion assay; conditions: ATCC 6538, 17 h, read-out: IZ; in short: as §1
Structure (SMILES),Activity (Staphylococcus aureus [1]),Activity (Staphylococcus aureus [2]),zone of inhibition at 0.0172 µM (Staphylococcus aureus [1]),zone of inhibition at 0.0172 µM (Staphylococcus aureus [2]),also measured
CCOC(=O)/C=C(\C)[C@@H](O)[C@@H]1OCC[C@@H](O)[C@H]1O,inactive,inactive,,,
CC1(C)S[C@@H]2[C@H](NC(=O)Cc3ccccc3)C(=O)N2[C@H]1C(=O)O [PENICILLIN G SODIUM],,,,,zone of inhibition at 0.019 µM (Staphylococcus aureus [3]): 40 mm; zone of inhibition at 0.019 µM (Staphylococcus aureus [4]): 32 mm
C/C(=C1\CCOC1=O)[C@@H](O)[C@@H]1OCC[C@@H](O)[C@H]1O,inactive,inactive,,,
CN(C)[C@@H]1C(O)=C(C(N)=O)C(=O)[C@@]2(O)C(O)=C3C(=O)c4c(O)cccc4[C@@](C)(O)[C@H]3C[C@@H]12 [TETRACYCLINE HYDROCHLORIDE],,,,,zone of inhibition at 0.0602 µM (Staphylococcus aureus [5]): 29 mm; zone of inhibition at 0.0602 µM (Staphylococcus aureus [6]): 28 mm
COC(=O)/C=C(\C)[C@@H](O)[C@@H]1OC[C@H](C/C=C/[C@@H](C)[C@H](C)O)[C@@H](O)[C@H]1O,,,13 mm,16 mm,
CN[C@@H]1[C@H](O[C@H]2[C@H](O[C@H]3[C@H](O)[C@@H](O)[C@H](N=C(N)N)[C@@H](O)[C@@H]3N=C(N)N)O[C@@H](C)[C@]2(O)C=O)O[C@@H](CO)[C@H](O)[C@H]1O [STREPTOMYCIN SULFATE],,,,,zone of inhibition at 0.00686 µM (Staphylococcus aureus [7]): 16 mm; zone of inhibition at 0.00686 µM (Staphylococcus aureus [8]): 14 mm
C/C(=C\C(=O)OCCCCCCCC(=O)N[C@H]1CCCNC1=O)[C@@H](O)[C@@H]1OC[C@H](C/C=C/[C@@H](C)[C@H](C)O)[C@@H](O)[C@H]1O [THIOMARINOL H],,,10 mm,16 mm,
C/C(=C\C(=O)OC(C)C)[C@@H](O)[C@@H]1OC[C@H](C/C=C/[C@@H](C)[C@H](C)O)[C@@H](O)[C@H]1O,,,21 mm,22 mm,
CCOC(=O)/C=C(\C)[C@@H](O)[C@@H]1OC[C@H](C/C=C/[C@@H](C)[C@H](C)O)[C@@H](O)[C@H]1O,,,21 mm,22 mm,
CCCCNC(=O)/C=C(\C)[C@@H](O)[C@@H]1OC[C@H](C/C=C/[C@@H](C)[C@H](C)O)[C@@H](O)[C@H]1O,,,,,zone of inhibition at 0.0344 µM (Staphylococcus aureus [9]): 14 mm
C/C(=C\C(=O)OCCCCCCCCC(=O)O)C[C@@H]1OC[C@H](C[C@H]2O[C@@H]2[C@@H](C)[C@H](C)O)[C@@H](O)[C@H]1O [PSEUDOMONIC ACID A CALCIUM SALT],,,26 mm,32 mm,
C/C(=C\C(=O)O)[C@@H](O)[C@@H]1OC[C@H](C/C=C/[C@@H](C)[C@H](C)O)[C@@H](O)[C@H]1O,inactive,inactive,,,
CCN(CC)C(=O)/C=C(\C)[C@@H](O)[C@@H]1OC[C@H](C/C=C/[C@@H](C)[C@H](C)O)[C@@H](O)[C@H]1O,,,,,zone of inhibition at 0.0344 µM (Staphylococcus aureus [9]): 15 mm
C/C(=C1/CCOC1=O)[C@@H](O)[C@@H]1OCC[C@@H](O)[C@H]1O,inactive,inactive,,,
CCCCCC[C@H]1CO[C@@H]([C@H](O)/C(C)=C/C(=O)OCC)[C@H](O)[C@@H]1O,inactive,inactive,,,

# Reference: ChEMBL document CHEMBL1140978, “Synthesis and preliminary antibacterial evaluation of simplified thiomarinol analogs” (2009)
